Measured values from different studies.
Each line is one published result; the experiments were not run side by side.
Target: Peripheral plasma membrane protein CASK (CASK, Homo sapiens, UniProt O14936)
Sequence (O14936 1-926, as in one of the studies): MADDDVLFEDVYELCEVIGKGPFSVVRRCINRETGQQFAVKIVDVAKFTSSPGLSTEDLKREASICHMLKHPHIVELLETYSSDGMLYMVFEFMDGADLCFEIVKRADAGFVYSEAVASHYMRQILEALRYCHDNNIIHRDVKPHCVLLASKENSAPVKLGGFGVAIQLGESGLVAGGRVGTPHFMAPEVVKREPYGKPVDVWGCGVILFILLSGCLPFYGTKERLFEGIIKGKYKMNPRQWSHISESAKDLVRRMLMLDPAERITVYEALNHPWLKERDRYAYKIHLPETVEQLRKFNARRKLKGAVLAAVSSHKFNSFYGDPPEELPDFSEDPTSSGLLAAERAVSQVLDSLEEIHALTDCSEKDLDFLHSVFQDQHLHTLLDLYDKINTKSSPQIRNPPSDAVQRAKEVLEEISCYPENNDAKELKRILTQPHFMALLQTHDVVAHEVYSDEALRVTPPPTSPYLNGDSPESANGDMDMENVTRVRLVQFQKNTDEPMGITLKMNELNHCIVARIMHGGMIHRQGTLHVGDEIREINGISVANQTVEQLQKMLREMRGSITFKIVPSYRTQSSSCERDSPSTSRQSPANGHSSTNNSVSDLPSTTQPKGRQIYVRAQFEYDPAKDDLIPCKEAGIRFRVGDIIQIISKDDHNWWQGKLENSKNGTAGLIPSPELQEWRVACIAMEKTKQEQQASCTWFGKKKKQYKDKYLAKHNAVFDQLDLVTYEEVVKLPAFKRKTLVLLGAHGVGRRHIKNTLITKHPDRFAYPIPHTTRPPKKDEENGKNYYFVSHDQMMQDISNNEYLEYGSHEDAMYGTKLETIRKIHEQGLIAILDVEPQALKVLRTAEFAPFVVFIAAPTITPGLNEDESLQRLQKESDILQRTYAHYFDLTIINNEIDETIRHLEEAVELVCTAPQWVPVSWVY

| Structure (SMILES) | test | conditions | remaining binding |
| --- | --- | --- | --- |
| N[C@@H]1CCN(c2nccc(-c3cnn4ncccc34)n2)C1 | binding | 1 µM | 100% |
| O=C(NCCCN1CCOCC1)c1ccc(Nc2ncc(Cl)c(-c3ccc(Cl)s3)n2)cc1 | binding, competition with immobilised ligand | 1 µM | 98% |
| CSc1cccnc1N1CCN(Cc2nc3ccccc3[nH]2)CC1 | cell-free assay, competition with immobilised ligand | 1 µM | 100% |
| CN(C)c1ncc(F)c(-c2cnn3ncccc23)n1 | binding, competition with immobilised ligand | 1 µM | 79% |
| FC(F)(F)Oc1cccc(-c2cnc3ccc(-c4ccncc4)nn23)c1 | cell-free assay, competition with immobilised ligand | 5 µM | 50% |
| Cn1nc(C(=O)NCc2ccc(C(=O)O)cc2)cc1-c1ccc2[nH]ccc2c1 | cell-free assay, competition with immobilised ligand | 0.1 µM | 69% |
| F[C@@H]1CCN(c2nccc(-c3cnn4ncccc34)n2)C1 | binding | 1 µM | 100% |
| O=C(c1ccc(Nc2nccc(-c3cc4ccccc4s3)n2)cc1)N1CCC(N2CCCC2)CC1 | binding, competition with immobilised ligand | 1 µM | 85% |
| O=C(O)[C@@H]1[C@@H](Cn2nnc3ccccc3c2=O)CC[C@H]1C(=O)c1ccc(OCCC2CCOCC2)cc1 | cell-free assay, competition with immobilised ligand | 1 µM | 100% |
| COc1cnc(Nc2cccc(S(N)(=O)=O)c2)nc1N1CCN(c2ccccc2)C(=O)C1 | binding, competition with immobilised ligand | 1 µM | 79% |
| O=C(Nc1c[nH]nc1C(=O)NC1CCNCC1)c1cc(F)cc(F)c1 | binding, competition with immobilised ligand | 1 µM | 66% |
| COc1cnc(Nc2cccc(S(N)(=O)=O)c2)nc1N1CCN(c2ccccc2)CC1 | binding, competition with immobilised ligand | 1 µM | 95% |
| CN(C)c1nccc(-c2cnn3ncccc23)n1 | binding, competition with immobilised ligand | 1 µM | 90% |
| Cn1nc(C(F)(F)F)cc1-c1cnc(N2CCc3cc(S(=O)(=O)Nc4c(F)cc(Cl)cc4F)cc(N4CCCC4=O)c32)nc1 | cell-free assay, competition with immobilised ligand | 1 µM | 77% |
| C[C@H]1CCN(c2nccc(-c3cnn4ncccc34)n2)C1 | binding | 1 µM | 74% |
| O=C(c1ccc(Nc2ncc(Cl)c(-c3cc4ccccc4s3)n2)cc1)N1CCC(N2CCCC2)CC1 | binding, competition with immobilised ligand | 1 µM | 74% |
| COc1ccnn2ncc(-c3ccnc(N(C)C)n3)c12 | binding | 1 µM | 96% |
| Cc1nc(C2CCN(C(=O)c3ccc(OC(F)(F)F)cc3N)CC2)c2ncc(N3CCN(C)CC3)cc2n1 | cell-free assay, competition with immobilised ligand | 1 µM | 87% |
| C=CC(=O)N1CCC(C(=O)NCC(=O)N2CCN(c3nc(-c4cnc(N)nc4C(F)F)nc(N4CCOCC4)n3)CC2)CC1 | binding, competition with immobilised ligand | 1 µM | 69% |
| FC(F)(F)c1ccc2c(c1)nc(-c1cccnc1)n2C1CC1 | cell-free assay, competition with immobilised ligand | 1 µM | 100% |
| Nc1ncc2c(n1)-c1c([nH]c3ccc(C#CC4CC4)cc13)CCCC2 | binding, competition with immobilised ligand | 1 µM | 88% |
